Compound activity: PubChem, Broad Institute
Only some compounds are listed: those with a hit (about 1.1% of all), similar ones and a draw of the others.
CAL PDZ FP-1 = blocks peptide binding to the human CAL PDZ domain; Q9HD26; purified CAL PDZ, TMR-peptide fluorescence polarization, 1 h; inhibition, % at 24.9 µM; 300,000 compounds, 0.92% hits;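 active means mean inhibition of at least 30% with at least half of replicates also reaching 30%; inconclusive means no clear call, values can overlap the other calls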
PglD inh = inhibitors of Campylobacter jejuni PglD acetyltransferase. inhibition, % at 12.5 µM. 360,000 compounds, 0.098% hits. purified PglD enzyme, DTNB colorimetric CoA detection. AID 602405; in the data active means inhibition above about 16%, passing the limit was not always enough; inconclusive means no clear call, values can overlap the other calls
Cneo AK release = Cryptococcus neoformans lysis via adenylate kinase release; C. neoformans lysis, adenylate kinase release luminescence, 4 h; normalised: neutral wells 0, clomiphene wells 100; lysis activity, % at 15 µM; 360,000 compounds, 0.2% hits; AID 651654;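 active means mean lysis activity across replicates of at least 80%, whatever share of replicates individually reach that level; inactive means mean lysis activity below 80%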
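Assay system: Cryptococcus neoformans yeast cells / Dosing: single-point compound dose / Timing: 4 h at 37 °C static, read 1 h later / Measured by: luminescence of released adenylate kinase using an AK detection reagent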
miR122 inh = miR-122 inhibition in Huh7 cells; Huh7 miR-122 Renilla luciferase sensor, 48 h; neutral wells = 0, positive control = 100; activation (reporter increase), % at 12.5 µM; 340,000 compounds, 0.3% hits;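 active means mean replicate activation score at least 90 and every replicate individually at or above 90; inconclusive means only one of the two criteria met; inactive means neither criterion met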;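 further: higher luciferase means less miR-122 activity so hits act as miR-122 inhibitors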
CAL PDZ FP-2 = human CAL PDZ-peptide interaction inhibition; purified CAL PDZ, TMR-peptide fluorescence polarization, 1 h; inhibition, % at 20 µM; 330,000 compounds, 0.02% hits;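 active means highest replicate inhibition of at least 40%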
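Test system: tagged CAL PDZ domain / Buffer or medium: sodium phosphate/NaCl buffer pH 7.4 with TCEP, IgG, Thesit / Reagent: TMR-labelled reporter peptide T*-PRC34 bound in PDZ groove / Compound dosing: single point, 20 µM / Schedule: 1 h incubation at room temperature before polarization reading / Technique: fluorescence polarization (mP) / Benchmarks: unlabelled peptide, DMSO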
miR-27b select = miR-27b effect in Huh7 as miR-122 inhibitor selectivity check. shares compounds with miR122 inh. relative miR-27b level (unnormalised ratio), ratio at 35 µM. Huh7 miR-27b levels, qRT-PCR, 48 h. 35 tested, under 10 active. AID 687039;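 active means compounds lowering miR-27b whose fitted half-maximal dose is at most twice their top tested dose; inconclusive means flat curve with moderate drop, or poor fit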
PglD inh SP = blocks Campylobacter jejuni PglD acetyltransferase activity; shares compounds with PglD inh; Purified C. jejuni PglD, DTNB absorbance 412 nm; inhibition, % at 20 µM; 320 tested, under 10 active; AID 743156;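 active means mean inhibition across replicates of at least 20% with every single replicate also at 20% or more; inconclusive means mean inhibition at least 20% but some replicate falls below 20%; inactive means mean inhibition under 20% and not all replicates reach it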;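 further: initial rate of CoA release by acetyl transfer from AcCoA to the UDP-4-amino sugar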
Each line names hits and unclear results; the compound was inactive in the other large screens (follow-up assays come after a bar, where shown).

O=C(Nc1cccc(C(=O)N2CCCC2)c1)C1CCCC1	none
C[C@@H]1CN([C@H](C)CO)C(=O)c2cc(NC(=O)Nc3ccc(C(F)(F)F)cc3)ccc2O[C@@H](C)CCCCO[C@@H]1CN(C)C(=O)Nc1cccc2ccccc12	none (no result: CAL PDZ FP-1, CAL PDZ FP-2)
CC(O)(c1ccc(F)c(F)c1)c1nc(-c2cccc(F)c2)cs1 (stereo unspecified)	none (no result: CAL PDZ FP-1, CAL PDZ FP-2)
Cc1noc(C)c1NC(=O)NCC[C@@H]1CC[C@@H](NC(=O)Nc2cccc(Cl)c2)[C@@H](CO)O1	none (no result: CAL PDZ FP-1, miR122 inh, CAL PDZ FP-2)
CCN(CC)C(=O)CN(c1cc2c(cc1OC)oc1ccccc12)S(=O)(=O)c1ccccc1	miR122 inh 100 | miR-27b select inactive
COc1ccccc1C(=O)Oc1ccccc1C(=O)Nc1ccccc1	CAL PDZ FP-1 74
C[C@H]1CN([C@@H](C)CO)C(=O)c2c(c3ccccc3n2C)-c2ccccc2CO[C@H]1CN(C)C(=O)c1ccc(F)cc1	none (no result: CAL PDZ FP-1, miR122 inh, CAL PDZ FP-2)
OCCN1CCOCCN(CCO)CCOCC1	PglD inh 21 | PglD inh SP inactive
O=C(CNC(=O)c1ccco1)Nc1ccc(N2CCCCCC2)cc1	PglD inh 24 | PglD inh SP inactive
CS(=O)(=O)N1[C@@H]2c3cccc(=O)n3C[C@H]1[C@H](CO)[C@H]2C(=O)NCc1ccccc1	none (no result: CAL PDZ FP-1, miR122 inh, CAL PDZ FP-2)
Cc1cc(S(=O)(=O)NC2CCCCC2)c(C)s1	miR122 inh 260 (no result: Cneo AK release) | miR-27b select inactive
COc1ccc(C(C)(C)C)cc1S(=O)(=O)NCC1CCCO1 (stereo unspecified)	miR122 inh 170 | miR-27b select inactive
Cc1noc(C)c1NC(=O)Nc1cccc2c1O[C@@H](CN(C)Cc1ccc(C(F)(F)F)cc1)[C@H](C)CN([C@H](C)CO)C2=O	none (no result: CAL PDZ FP-1, CAL PDZ FP-2)
O=C(CCN1CCCCC1)N[C@H]1CC[C@H](CCNS(=O)(=O)c2ccc(Cl)cc2)O[C@@H]1CO	none (no result: CAL PDZ FP-1, miR122 inh, CAL PDZ FP-2)
O=C1c2ccccc2C2=Nc3ccccc3SC(c3ccc(Cl)cc3)C12 (stereo unspecified)	none (no result: PglD inh, Cneo AK release, miR122 inh)
Cn1c2ccccc2c2nnc(SCC(N)=O)nc21	PglD inh 47 | PglD inh SP inactive
COC(=O)c1cc(S(=O)(=O)Nc2cc(OC)cc(OC)c2)cn1C	miR122 inh 153 | miR-27b select inactive
Cc1ccc(C(=O)COC(=O)c2cccc([N+](=O)[O-])c2)s1	none
O=C(NC(Cc1ccccc1)C(=O)O)/C(=C\c1ccc(F)cc1)NC(=O)c1ccco1 (stereo unspecified)	none
CCOC(=O)c1ccc(NC(=S)N2CCC(O)CC2)cc1	PglD inh 24 | PglD inh SP inactive
S=C(Nc1ccc(Cl)cc1Cl)NC1CCCCC1	miR122 inh 133 | miR-27b select inactive
COc1ccc(CCNc2nc3ccccc3n3nnnc23)cc1OC	none
CC(=O)c1cccc(-c2cnc3c(NC=O)cc(-c4ccccc4F)cn23)c1	PglD inh 25 (no result: CAL PDZ FP-1, CAL PDZ FP-2) | PglD inh SP inactive
Cc1cc(C)c(S(=O)(=O)NC(C)C)c(C)c1-n1cnnn1	miR122 inh 91 | miR-27b select inactive
COc1ccc(S(=O)(=O)Nc2ccc(OC(F)F)cc2)c2cccnc12	none (no result: CAL PDZ FP-1, PglD inh, Cneo AK release, miR122 inh, CAL PDZ FP-2) | miR-27b select inactive
N#CC1=C(N)Oc2cc(N)ccc2C1c1cccc(F)c1 (stereo unspecified)	PglD inh 72 (no result: CAL PDZ FP-2) | PglD inh SP inactive
O=C(COC(=O)CCN1C(=O)c2ccccc2C1=O)Nc1ccc(S(=O)(=O)N2CCCC2)cc1	none
O=C(CN1CCCCC1)Nc1ccc(NC(=O)c2ccccc2Cl)cc1Cl	PglD inh 20 | PglD inh SP inactive
Cc1ccc(C)c(S(=O)(=O)Nc2ccc(-n3cnnn3)cc2)c1	miR122 inh 183 (no result: CAL PDZ FP-1) | miR-27b select inactive
CC(C)c1cccc(-c2csc(C(C)(O)c3ccc(F)c(F)c3)n2)c1 (stereo unspecified)	PglD inh 24 (no result: CAL PDZ FP-1, CAL PDZ FP-2) | PglD inh SP inactive
CC(/C=N/NC(=O)c1ccncc1)=C\c1ccccc1	none
CCOC(=O)CSc1nnc2c3ccccc3n(C)c2n1	none (no result: CAL PDZ FP-1)
CNC(=O)C[C@H]1CC[C@H]2[C@@H](COc3ccc(NC(=O)NCc4ccccc4)cc3C(=O)N2C)O1	none (no result: CAL PDZ FP-1, CAL PDZ FP-2)
CCn1ncc(/C=N\NC(=O)c2ccc3c(c2)c(C)c(C)n3Cc2ccccc2)c1C	none
CC(C)(C)OC(=O)N1CCC(C(=O)NCC2CCCO2)CC1 (stereo unspecified)	none
C[C@H]1CN([C@@H](C)CO)C(=O)c2cc(C3=CCCCC3)cnc2O[C@@H]1CN(C)C(=O)c1cccnc1	none (no result: CAL PDZ FP-1, miR122 inh, CAL PDZ FP-2)
Cc1cc(C)c(S(=O)(=O)NCCOc2ccccc2)c(C)c1-n1cnnn1	none
CCCN1[C@@H]2c3ccc(/C=C/c4ccccc4)c(=O)n3C[C@@H]2[C@@H](CO)[C@@H]1C(=O)NCc1ccncn1	none (no result: CAL PDZ FP-1, miR122 inh, CAL PDZ FP-2)
COc1ccc(S(=O)(=O)N2CCN(CCOc3ccc(Br)cc3)CC2)cc1OC	none (no result: CAL PDZ FP-1)
O=C(NCCc1ccc(F)cc1)Nc1ccccc1Cl	none (no result: miR122 inh)
CC(=O)N1[C@@H]2c3cccc(=O)n3C[C@@H]2[C@@H](CO)[C@@H]1C(=O)N[C@@H](C)c1ccccc1	none (no result: CAL PDZ FP-1, CAL PDZ FP-2)
COc1ccc(S(=O)(=O)NCCN2CCOCC2)c2ccccc12	miR122 inh inconclusive (no result: CAL PDZ FP-1) | miR-27b select inactive
C(CCN1CCOCC1)CN1CCOCC1	none (no result: CAL PDZ FP-1, CAL PDZ FP-2)
Cc1ccc(C)c(S(=O)(=O)Nc2ccc(O)cc2)c1	none (no result: CAL PDZ FP-2)
O=C(COC(=O)c1ccc([N+](=O)[O-])s1)NC(=O)NCc1ccccc1	PglD inh 31 | PglD inh SP inactive
COc1ccc(N(CC(=O)Nc2cccc(C(C)=O)c2)S(=O)(=O)c2ccc(NC(C)=O)cc2)cc1	PglD inh 77 (no result: miR122 inh) | PglD inh SP inactive
Cc1ccc(NC2=C(CC(=O)O)C(c3ccccc3)N(c3ccc(C)cc3)C2=O)cc1 (stereo unspecified)	none
Cc1ccc(C(C)C)cc1S(=O)(=O)Nc1cccnc1	miR122 inh 380 | miR-27b select inactive
COc1cc(S(=O)(=O)NC2CCCC2)c(OC)cc1C	miR122 inh inconclusive (no result: CAL PDZ FP-1)
O=C(COC(=O)c1ccc(Br)o1)NCc1ccc(Cl)cc1	CAL PDZ FP-1 31
CCNC(=O)[C@@H]1[C@@H](CO)[C@@H]2Cn3c(ccc(-c4ccccc4F)c3=O)[C@H]1N2C(=O)CC	none (no result: CAL PDZ FP-1, CAL PDZ FP-2)
Cc1ccc(C(=O)C2Oc3ccccc3C3CC(c4ccc(C)cc4)=NN23)cc1 (stereo unspecified)	miR122 inh 152 | miR-27b select inactive
O=C(Nc1ccc2ccccc2c1)c1ccc(Cl)cc1Cl	none (no result: miR122 inh) | miR-27b select inactive
O=S(=O)(c1ccc2c(c1)CCCN2)N1CCC[C@@H]2CCCC[C@H]21	none (no result: CAL PDZ FP-1, PglD inh, Cneo AK release, miR122 inh, CAL PDZ FP-2) | miR-27b select inactive
